# A selection: hits, their analogues and other compounds. The true share with any hit is near 6.6%.
# HUVEC prolif 384 – inhibitors of HUVEC proliferation, primary screen, cell-based, 384-well. CellTiter-Glo luminescence, 72 h; stronger effect = lower value. viability, % at 10 µM (by protocol). actives 1.1% (n = 86,000);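 active = viability at or below 30%; inactive = viability above 30%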;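 also: 100% = median luminescence of DMSO-only cell control wells on each plate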
# H69AR growth 86K – proliferation blockers of H69AR lung cancer cells, primary screen, cell-based, human, 86K library; H69AR lung tumor viability, ATP luminescence, 72 h; stronger effect = lower value; viability, % at 10 µM; actives 6% (n = 85,000); AID 598, 2007;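 active = viability at or below 40%; inactive = viability above 40%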;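 also: multidrug resistant small cell line overexpressing MRP-1 efflux transporter; 100% = mean luminescence of untreated control wells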
# Lung fibro prol – antiproliferative effect on LL 47 fibroblasts – human, LL 47 cells, CellTiter-Glo luminescence, primary screen | LL 47 human lung fibroblast viability, ATP luminescence; stronger effect = lower value | viability, % at 10 µM | actives 1.1% (n = 85,000);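 active = viability at or below 50% in the single dose screen; inactive = viability above 50%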;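 also: compound exposure lasted 72 h before the ATP readout; 100% = median luminescence of untreated cell-only wells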
#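 Test system: LL 47 human lung fibroblasts / Quantity: 1,150 cells in each well / Medium: IMEM growth medium with 15% fetal bovine serum / Incubation: 72 h compound exposure at 37 °C after overnight plating / Detection: CellTiter-Glo luminescence measuring cellular ATP / Read-out: % viability versus median cells-only luminescence / Benchmarks: cell-only wells, no compound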
# Jurkat tox 60K – cytotoxicity toward Jurkat T cells, primary screen, cytotoxicity control, cell-based, Jurkat E6.1, 60K MLSMR library; inhibition, % at 4 µM; actives 1.2% (n = 56,000); Jurkat E6.1 viability, ATP luminescence, 48 h;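 active = inhibition above the mean inhibition of all tested compounds plus 3 SD, cut at about 28% in these data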
# * hit, by the source's call; . = not tested or not shown.
SMILES,HUVEC prolif 384,H69AR growth 86K,Lung fibro prol,Jurkat tox 60K
O=S1(=O)c2ccccc2N=NN1Cc1ccc(Cl)cc1,21*,1.1*,6.2*,.
O=C(Nc1nccs1)c1csc2c1CCCC2,87,54,96,.
CCOC(=O)c1[nH]c2ccc(C)cc2c1N,93,105,95,.
COc1ccc(C(=O)c2ccc(N(C)C)cc2)c(OC)c1,.,.,.,81*
CCOC(=O)C1CSC(CC(=O)Nc2ccc(Cl)c(Cl)c2)C(=O)N1 (centres undefined),96,96,99,.
Nc1cccc(Nc2nc(OC(C(F)(F)F)C(F)(F)F)nc(OC(C(F)(F)F)C(F)(F)F)n2)c1,44,1.5*,63,.
CCN(CC)C(NC(=O)c1ccccc1)C(=O)c1ccccc1 (centres undefined),97,102,102,1
O=C1CSC(=S)N1c1cccnc1,94,101,103,-7
COc1cccc(C(C(=O)NC2CCCCC2)N(C(=O)c2ccco2)c2ccc(-n3cnnn3)c(C)c2)c1 (centres undefined),111,64,101,.
CC1(C)CC(NCc2ccc3c(c2)OCO3)CCO1 (centres undefined),90,84,100,.
COc1ccc(CCNC(=O)c2ccc3c(=O)n(Cc4ccco4)c(=S)[nH]c3c2)cc1OC,41,11*,101,-1
COc1ccc(C2=Nn3c(nnc3-c3ccccn3)SC2)cc1,82,24*,88,.
CC(CCc1ccccc1)NC(=O)c1nnc(Cc2ccc(Cl)cc2)o1 (centres undefined),103,90,96,.
Cc1c(C(=O)O)c2cc(O)ccc2n1-c1ccccc1,83,98,112,-2
CCOc1ccc2nnc(-c3ccc(Br)cc3)n2n1,93,92,94,.
COc1ccc(CCNC(=O)COC(=O)c2ccco2)cc1OC,110,103,101,1
COc1ccccc1Nc1nc(N)nc(CN2CCc3ccccc3C2)n1,.,.,.,-4
CCOc1cc2c(cc1C(C)(C)C)NC(=O)CS2,78,37*,89,9
COc1ccccc1CC(=O)Nc1ccc(-c2noc(COc3ccc(Cl)c(C)c3)n2)cc1,86,30*,73,.
CCOc1cc(C(=O)Nc2cnccn2)cc(OCC)c1OCC,75,24*,96,51*
O=C(Nc1ccccc1)N1CCN(Cc2ccc3c(c2)OCO3)CC1,98,94,94,2
COC(=O)c1cc(NC(=O)Cn2c(=O)cnc3ccccc32)cc(C(=O)OC)c1,86,75,97,-8
COc1ccc(CCNc2nc3ccccc3n3nnnc23)cc1OC,86,85,95,.
CCCCN1C(=O)c2ccc(C(=O)Nc3c(N)n(CCCC)c(=O)n(C)c3=O)cc2C1=O,99,87,99,.
O=C(CC1(O)C(=O)N(C/C=C/c2ccccc2)c2ccccc21)c1ccccn1 (centres undefined),34,24*,57,26
SMILES,HUVEC prolif 384,H69AR growth 86K,Lung fibro prol,Jurkat tox 60K
Nc1cc(Br)c(N)c(Br)c1,92,23*,97,6
O=C(CSCSCC(=O)NCC1CCCO1)NCC1CCCO1 (centres undefined),94,96,98,-7
Cc1ccccc1OCc1nnc(SCC(=O)Nc2ccc3c(c2)oc2ccccc23)n1C,60,21*,61,0
CCOC(=O)N1CCC(NC(=O)C2CCC(CNS(=O)(=O)c3ccc(OC)cc3)CC2)CC1 (centres undefined),73,6.0*,.,-1
COCc1nnc(NC(=O)c2ccc(S(=O)(=O)N(C)C3CCCCC3)cc2)o1,60,25*,97,10
O=C(CCCCCC(=O)N(CCO)CCO)N(CCO)CCO,96,26*,94,-6
CCCCNc1nc(-c2ccccc2)cc(C(F)(F)F)c1C(N)=O,71,60,90,.
NS(=O)(=O)c1ccc(Nc2nc(-c3ccc4ccccc4c3)cs2)cc1,86,32*,79,.
O=c1n(S(=O)(=O)c2cccc3cccnc23)c2ccccc2n1S(=O)(=O)c1cccc2cccnc12,77,82,86,.
O=C(c1cn(-c2ccccc2)nc1-c1cccs1)N(CCO)Cc1ccccc1,75,23*,96,.
N#Cc1nc(COc2ccccc2Cl)oc1NCc1cccnc1,85,48,93,.
Cc1cc(C)c2c(n1)nn1c(NCCCN3CCOCC3)cc(C)nc21,92,84,95,1
CCc1nnc(NC(=O)c2ccc3c(c2)C(=O)N(C(C)(C)C)C3=O)s1,87,39*,101,.
O=C(COC(=O)c1cc(-c2cccs2)nc2ccccc12)NCc1ccco1,92,89,103,-4
Clc1ccc(Cn2cc(/C=N/n3cnnc3)c3ccccc32)c(Cl)c1,13*,75,76,.
CCNc1nc2c(c(=O)n(C)c(=O)n2C)n1Cc1ccc(Cl)cc1,.,.,.,58*
CCC(C)NC(=O)c1c(F)c(F)c(F)c(F)c1F (centres undefined),93,81,90,.
COc1ccc(C2c3c(ncn(CCN4CCOCC4)c3=N)Oc3ccc4ccccc4c32)cc1OC (centres undefined),71,1.9*,89,.
Cc1ccc(NC(=O)CC(O)(C(F)(F)F)C(F)(F)F)cc1,110,22*,96,.
CCCCCn1c(N)c(-c2nc3ccccc3s2)c2c([N+](=O)[O-])nn(C)c(=O)c21,54,15*,60,.
Cc1ccc(-c2cc(N)n(-c3ccccc3)n2)cc1,99,84,103,.
CCN1CCN(c2ncc(C(=O)Nc3c(F)cc(F)cc3Br)c3ccccc23)CC1,59,21*,83,5
CC(C)(Oc1ccc(Br)cc1)C(=O)N1CCc2ccccc21,124,75,95,.
CCn1c(=S)sc2c(=O)n(-c3ccccc3)c(SCC(=O)NCc3ccco3)nc21,94,82,100,.
Cc1ccccc1N1C(=O)CC(Sc2nnc(-c3ccccc3)o2)C1=O (centres undefined),85,1.8*,46*,.
SMILES,HUVEC prolif 384,H69AR growth 86K,Lung fibro prol,Jurkat tox 60K
COc1cc(C(=O)N(CCc2ccccc2)C2CC3CCC(C2)N3C)cc(OC)c1OC (centres undefined),87,88,92,-4
O=[N+]([O-])c1ccc(/C=N/Nc2nc(N3CCCC3)nc(N3CCCC3)n2)o1,6.8*,26*,87,.
O=C(/C=C/c1ccco1)NC(=S)Nc1ccc(Cl)cn1,113,102,106,.
O=C(CSc1nccc(=O)[nH]1)c1ccccc1Br,96,92,95,.
CC(C)Oc1ccc(NC(=O)c2ccncc2)cc1,102,105,108,13
CN1CCN(/C=C2\SC(=S)NC2=O)CC1,96,95,112,-2
CCOC(=O)c1ccc(N=c2sc(C(=O)OC)cc(=O)n2Cc2ccc3c(c2)OCO3)cc1,82,33*,96,.

# Screening data: PubChem BioAssay, several laboratories
